Measured values as given in ChEMBL document CHEMBL4011636, “Utilization of an Active Site Mutant Receptor for the Identification of Potent and Selective Atypical 5-HT2C Receptor Agonists” (J Med Chem, 2017).
Active and inactive are the calls of the source.

What was measured:
[1] = tested on: Rattus norvegicus; assay: Antiobesity activity in ad libitum feeding Sprague-Dawley rat model assessed as reduction in food pellet consumption at 10 mg/kg, po administered at 60 mins prior to the onset of the dark cycle followed by incubation for first 8 hrs in light cycle and 12 hrs in dark cycle; type: functional; parameters: scale not given: the % may be the effect or the level left
Summary of the method: (§1)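 Male Sprague Dawley rats (~225 g; n = 6), trained in operant chambers, dosed orally with compound or vehicle (14% PPG, 1% Tween, 85% water) 60 min before dark onset. Food intake was monitored in individual boxes for 20 h (12 h dark plus first 8 h light). Percent reduction was computed from drug-treated versus vehicle-treated total intake.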

[2] = Permeability across apical to basolateral side in human Caco2 cells; type: ADME, cell-based; settings: Caco-2, read-out: permeability
[3] = Protein binding in rat plasma; type: ADME, cell-free; settings: read-out: PPB (converted)
[4] = Plasma concentration in Sprague-Dawley rat at 1 mg/kg, iv measured at 1 hr post dose by LC/MS-MS analysis; type: ADME, organism-based
[5] = Plasma concentration in Sprague-Dawley rat at 30 mg/kg, po measured at 7 hrs post dose by LC/MS-MS analysis; type: ADME, organism-based
Summary of the method: (§2)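 Male rats given 30 mg/kg orally in 0.15% docusate sodium/2% PVP-K/97.85% water. Plasma and brain were sampled at a single time point after dosing. Brain was diluted 1:2 (vol/weight) with water before homogenization (dilution factor 3). Concentrations were measured by LC/MS−MS after acetonitrile protein precipitation. Values are the average of three animals; B/P is the brain to plasma ratio.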

[6] = Half life in human microsomes; type: ADME, Microsome
[7] = Permeability of compound at pH 7.4 by PAMPA; type: physicochemical; settings: read-out: permeability
[8] = Substrate activity at rat P-gp; type: ADME
[9] = molecular target: T1, 5-hydroxytryptamine receptor 2B (Homo sapiens, UniProt P41595); assay: Agonist activity at recombinant human 5-HT2B receptor expressed in HEK293E cells assessed as induction of intracellular Ca2+ levels after 90 secs by Fluo-4-dye based FLIPR assay; type: cell-based, HEK293
Summary of the method: (§3)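 HEK293E cells stably expressing human receptor (VNV isoform for 5-HT2C; ~400−795 fmol/mg protein), grown in DMEM with 10% dialyzed FBS and G418. Cells plated at 20 000/well in serum-free DMEM overnight at 37 °C, then loaded 1 h at room temperature with 5 μM Fluo-4 in HBSS/25 mM HEPES. Eleven compound concentrations added on FLIPR, Ca2+ signal read for 90 s. EC50 from a four-parameter logistic fit, at least triplicate.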

[10] = Half life in rat microsomes; type: ADME, Microsome
[11] = Metabolic stability in rat liver microsomes assessed as parent compound remaining at […] after 10 mins; type: ADME, microsome; settings: read-out: Stability
[12] = molecular target: T2, 5-hydroxytryptamine receptor 2C (Homo sapiens, UniProt P28335); assay: Agonist activity at recombinant human 5-HT2C receptor expressed in HEK293E cells assessed as induction of intracellular Ca2+ levels after 90 secs by Fluo-4-dye based FLIPR assay; type: functional, cell-based, HEK293; summary of the method: as §3
T2 sequence (P28335 whole entry): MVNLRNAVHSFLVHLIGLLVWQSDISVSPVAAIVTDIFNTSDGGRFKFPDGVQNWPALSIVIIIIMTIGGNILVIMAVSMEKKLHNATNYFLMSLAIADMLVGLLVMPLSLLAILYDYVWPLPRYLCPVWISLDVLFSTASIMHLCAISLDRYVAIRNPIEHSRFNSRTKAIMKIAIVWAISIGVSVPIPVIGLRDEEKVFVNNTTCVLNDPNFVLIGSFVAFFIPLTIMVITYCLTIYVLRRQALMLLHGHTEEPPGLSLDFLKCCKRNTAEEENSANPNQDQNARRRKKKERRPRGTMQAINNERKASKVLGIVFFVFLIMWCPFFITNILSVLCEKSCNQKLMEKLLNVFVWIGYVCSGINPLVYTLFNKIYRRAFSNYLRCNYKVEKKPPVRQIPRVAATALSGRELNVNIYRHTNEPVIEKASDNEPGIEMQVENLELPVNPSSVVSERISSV

[13] = Ratio of drug uptake in Sprague-Dawley rat brain to plasma at 1 mg/kg, iv measured at 1 hr post dose by LC/MS-MS analysis; type: ADME, organism-based; settings: read-out: BPR
[14] = Permeability of compound at pH 5.5 by PAMPA; type: physicochemical; settings: read-out: permeability
[15] = molecular target: T3, 5-hydroxytryptamine receptor 2C (Homo sapiens) (UniProt P28335); assay: Intrinsic activity at recombinant human 5-HT2C receptor expressed in HEK293E cells assessed as induction of intracellular Ca2+ levels after 90 secs by Fluo-4-dye based FLIPR assay relative to serotonin; type: functional, cell-based; settings: HEK293
T3 sequence (whole entry): T2 sequence (P28335 whole entry)
Summary of the method: (§4)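 FLIPR Fluo-4 Ca2+ assay in HEK293E cells stably expressing the human receptor (VNV isoform for 5-HT2C), eleven-point concentration series, 90 s read. Response normalized to 3 μM serotonin on the same plate (defined as IA = 1). Intrinsic activity taken from a four-parameter logistic fit.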

[16] = Substrate activity at human P-gp; type: ADME
[17] = Drug uptake in Sprague-Dawley rat brain at 1 mg/kg, iv measured at 1 hr post dose by LC/MS-MS analysis
[18] = molecular target: 5-hydroxytryptamine receptor 2A (Homo sapiens, UniProt P28223); assay: Agonist activity at recombinant human 5-HT2A receptor expressed in HEK293E cells assessed as induction of intracellular Ca2+ levels after 90 secs by Fluo-4-dye based FLIPR assay; type: cell-based, HEK293; summary of the method: as §3
[19] = Metabolic stability in human liver microsomes assessed as parent compound remaining at […] after 10 mins; type: ADME, microsome; settings: read-out: Stability
[20] = Protein binding in human plasma; type: ADME, cell-free; settings: read-out: PPB (converted)
[21] = Efflux ratio of permeability across basolateral to apical side in human Caco2 cells; type: ADME, cell-based; settings: Caco-2
[22] = Drug uptake in Sprague-Dawley rat brain at 30 mg/kg, po measured at 7 hrs post dose by LC/MS-MS analysis; type: ADME, organism-based; settings: read-out: Drug uptake; summary of the method: as §2
[23] = Permeability across basolateral to apical side in human Caco2 cells; type: ADME, cell-based; settings: Caco-2, read-out: permeability
[24] = Ratio of drug uptake in Sprague-Dawley rat brain to plasma at 30 mg/kg, po measured at 7 hrs post dose by LC/MS-MS analysis; type: ADME, organism-based; settings: read-out: BPR; summary of the method: as §2
[25] = tested on: Rattus norvegicus; assay: Toxicity in ad libitum feeding Sprague-Dawley rat model assessed as effect on locomotor activity at 3 to 30 mg/kg, po administered at 60 mins prior to the onset of the dark cycle followed by incubation for first 8 hrs in light cycle and 12 hrs in dark cycle; type: organism-based; settings: in vivo
[26] = tested on: Rattus norvegicus; assay: Antiobesity activity in ad libitum feeding Sprague-Dawley rat model assessed as reduction in food pellet consumption at 3 to 10 mg/kg, po administered at 60 mins prior to the onset of the dark cycle measured at first 4 hrs post last dose; type: functional, organism-based
Summary of the method: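 Male Sprague Dawley rats (n = 6) dosed orally 60 min before dark onset with 3 or 10 mg/kg, in vehicle of 14% PPG, 1% Tween, 85% water. Food pellet consumption was recorded in operant boxes and compared with vehicle over the first 4 h.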

[27] = Plasma concentration in Sprague-Dawley rat at 30 mg/kg, po measured at 3 hrs post dose by LC/MS-MS analysis; type: ADME, organism-based; summary of the method: as §2
[28] = Ratio of drug uptake in Sprague-Dawley rat brain to plasma at 30 mg/kg, po measured at 3 hrs post dose by LC/MS-MS analysis; type: ADME, organism-based; settings: read-out: BPR; summary of the method: as §2
[29] = molecular target: T1, 5-hydroxytryptamine receptor 2B; assay: Intrinsic activity at recombinant human 5-HT2B receptor expressed in HEK293E cells assessed as induction of intracellular Ca2+ levels after 90 secs by Fluo-4-dye based FLIPR assay relative to serotonin; type: functional, cell-based; settings: HEK293; summary of the method: as §4
[30] = tested on: Rattus norvegicus; assay: Antiobesity activity in ad libitum feeding Sprague-Dawley rat model assessed as reduction in food intake at 30 mg/kg, po administered at 60 mins prior to the onset of the dark cycle followed by incubation for first 8 hrs in light cycle and 12 hrs in dark cycle; type: functional; parameters: scale not given: the % may be the effect or the level left; summary of the method: as §1
[31] = tested on: Rattus norvegicus; assay: Antiobesity activity in ad libitum feeding Sprague-Dawley rat model assessed as reduction in food intake at 30 mg/kg, po administered at 60 mins prior to the onset of the dark cycle followed by incubation for first 8 hrs in light cycle and 12 hrs in dark cycle in presence of 5-HT2C anatgonist SB-243213; type: functional; parameters: scale not given: the % may be the effect or the level left
[32] = tested on: Rattus norvegicus; assay: Toxicity in ad libitum feeding Sprague-Dawley rat model assessed as reduction in water intake at 3 to 30 mg/kg, po administered at 60 mins prior to the onset of the dark cycle followed by incubation for first 8 hrs in light cycle and 12 hrs in dark cycle; type: organism-based; settings: in vivo
[33] = tested on: Rattus norvegicus; assay: Antiobesity activity in ad libitum feeding Sprague-Dawley rat model assessed as reduction in food pellet consumption administered po at 60 mins prior to the onset of the dark cycle followed by incubation for first 8 hrs in light cycle and 12 hrs in dark cycle; type: functional, organism-based; summary of the method: as §1
[34] = tested on: Rattus norvegicus; assay: Antiobesity activity in ad libitum feeding Sprague-Dawley rat model assessed as reduction in food pellet consumption at 30 mg/kg, po administered at 60 mins prior to the onset of the dark cycle followed by incubation for first 8 hrs in light cycle and 12 hrs in dark cycle; type: functional; parameters: scale not given: the % may be the effect or the level left; summary of the method: as §1
[35] = Drug uptake in Sprague-Dawley rat brain at 30 mg/kg, po measured at 3 hrs post dose by LC/MS-MS analysis; type: ADME, organism-based; settings: read-out: Drug uptake; summary of the method: as §2

T1 sequence (P41595 whole entry, canonical isoform): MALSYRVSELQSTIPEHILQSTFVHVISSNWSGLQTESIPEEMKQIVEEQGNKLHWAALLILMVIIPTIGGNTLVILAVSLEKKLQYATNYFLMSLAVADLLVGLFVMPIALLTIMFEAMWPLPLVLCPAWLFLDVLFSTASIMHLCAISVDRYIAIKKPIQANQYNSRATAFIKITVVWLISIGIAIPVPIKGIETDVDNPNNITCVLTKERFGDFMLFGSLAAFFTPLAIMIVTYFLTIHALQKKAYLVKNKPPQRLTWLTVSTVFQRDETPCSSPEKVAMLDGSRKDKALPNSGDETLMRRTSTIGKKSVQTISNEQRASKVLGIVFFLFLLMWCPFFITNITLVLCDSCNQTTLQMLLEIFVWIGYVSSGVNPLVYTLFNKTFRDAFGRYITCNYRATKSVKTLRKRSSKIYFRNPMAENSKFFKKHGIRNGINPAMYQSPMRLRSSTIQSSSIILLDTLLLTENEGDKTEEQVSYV
Sequence of 5-hydroxytryptamine receptor 2A (P28223 whole entry): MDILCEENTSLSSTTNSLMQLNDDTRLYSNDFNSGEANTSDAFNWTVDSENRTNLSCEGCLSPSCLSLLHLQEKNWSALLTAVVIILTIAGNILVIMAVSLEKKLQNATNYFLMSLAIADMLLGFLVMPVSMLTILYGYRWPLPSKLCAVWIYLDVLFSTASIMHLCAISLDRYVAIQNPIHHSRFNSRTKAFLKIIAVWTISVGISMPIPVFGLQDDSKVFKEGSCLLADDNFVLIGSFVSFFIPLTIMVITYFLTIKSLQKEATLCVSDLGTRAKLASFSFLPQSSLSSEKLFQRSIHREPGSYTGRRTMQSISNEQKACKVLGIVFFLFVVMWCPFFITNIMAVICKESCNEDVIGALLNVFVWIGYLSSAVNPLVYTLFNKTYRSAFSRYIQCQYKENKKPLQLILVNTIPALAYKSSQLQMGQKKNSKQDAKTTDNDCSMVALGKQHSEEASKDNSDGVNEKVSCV

Row | Compound | Papp A→B [2] | fraction unbound [3] | half-life [6] | Papp [7] | EC50 [9] | half-life [10] | EC50 [12] | Papp [14] | Intrinsic activity [15] | EC50 [18] | remaining at 10 min [19] | fraction unbound [20] | efflux ratio [21] | Papp B→A [23] | further results
1 | Cc1c(C(=O)NN2CCCCC2)nn(-c2ccc(Cl)cc2Cl)c1-c1ccc(Cl)cc1 [RIMONABANT] |  |  |  |  |  |  |  |  |  |  |  |  |  |  | Activity [1]: 27%
2 | Cc1nc(-c2cccc3ccccc23)sc1C(=O)N1CCC(CO)CC1 | 32.9 ×10⁻⁶ cm/s | 0.004 | 21 min | 73.9 ×10⁻⁶ cm/s | > 10000 nM | 6 min | 6 nM | 60.7 ×10⁻⁶ cm/s | 1 to 1.1 | > 10000 nM | 80% | 0.005 | 0.5 | 17.5 ×10⁻⁶ cm/s | concentration at 1 h [4]: 569 nM; concentration at 7 h [5]: 736 nM; Activity [8]: Active; remaining at 10 min [11]: 24%; Kp at 1 h [13]: 0.15; Activity [16]: Not Active; concentration at 1 h [17]: 76 nM; concentration at 7 h [22]: 35 nM; Kp at 7 h [24]: 0.05
3 | CCn1nc(-c2cccc3cccnc23)cc1-c1ccc(N)nn1 | 77.7 ×10⁻⁶ cm/s | 0.079 | 16 min | 88.9 ×10⁻⁶ cm/s | 48 nM | 25 min | 5 nM | 72.7 ×10⁻⁶ cm/s | 0.8 | 635 nM | 61% | 0.062 | 0.7 | 52.8 ×10⁻⁶ cm/s | Activity [25]: Non-Toxic; Activity [26]: Active; concentration at 3 h [27]: 7540 nM; Kp at 3 h [28]: 0.9; Intrinsic activity [29]: 0.2; Activity [30]: 38%; Activity [31]: 12%; Activity [32]: Non-Toxic; Activity [33]: Dose-dependent effect; Activity [34]: 24%; concentration at 3 h [35]: 3920 nM
